Results published in ChEMBL document CHEMBL3421585, “Structure-Based Design of Potent and Selective Inhibitors of the Metabolic Kinase PFKFB3” (J Med Chem, 2015).
Converted amounts (≈) assume the structure as drawn.

What was measured:
[1] = biological target: 6-phosphofructo-2-kinase/fructose-2,6-bisphosphatase 1 (Homo sapiens, UniProt P16118); experiment: Inhibition of recombinant human PFKFB1 using fructose 6 phosphate as substrate assessed as ADP generation after 1 hr by ADP Glo assay
[2] = biological target: 6-phosphofructo-2-kinase/fructose-2,6-bisphosphatase 2 (Homo sapiens, UniProt O60825); experiment: Inhibition of recombinant human PFKFB2 using fructose 6 phosphate as substrate assessed as ADP generation after 1 hr by ADP Glo assay
6-phosphofructo-2-kinase/fructose-2,6-bisphosphatase 2, sequence (O60825 whole entry): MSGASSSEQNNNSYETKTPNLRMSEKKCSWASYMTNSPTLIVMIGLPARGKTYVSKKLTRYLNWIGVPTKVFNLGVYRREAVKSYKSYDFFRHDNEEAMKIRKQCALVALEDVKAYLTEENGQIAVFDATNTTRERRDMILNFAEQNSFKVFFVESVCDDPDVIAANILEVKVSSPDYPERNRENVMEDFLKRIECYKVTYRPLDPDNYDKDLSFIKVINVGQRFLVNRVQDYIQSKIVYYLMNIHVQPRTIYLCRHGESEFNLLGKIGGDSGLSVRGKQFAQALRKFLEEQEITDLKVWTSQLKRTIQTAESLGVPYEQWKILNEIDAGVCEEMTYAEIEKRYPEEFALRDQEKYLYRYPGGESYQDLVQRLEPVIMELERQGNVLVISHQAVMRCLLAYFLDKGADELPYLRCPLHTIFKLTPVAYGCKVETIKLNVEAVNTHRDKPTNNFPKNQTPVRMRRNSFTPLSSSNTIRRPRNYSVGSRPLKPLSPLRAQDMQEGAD

[3] = biological target: T1, 6-phosphofructo-2-kinase/fructose-2,6-bisphosphatase 3 (Homo sapiens, UniProt Q16875); experiment: Inhibition of recombinant human PFKFB3 using fructose 6 phosphate as substrate assessed as ADP generation after 1 hr by ADP Glo assay
T1 sequence (Q16875 whole entry): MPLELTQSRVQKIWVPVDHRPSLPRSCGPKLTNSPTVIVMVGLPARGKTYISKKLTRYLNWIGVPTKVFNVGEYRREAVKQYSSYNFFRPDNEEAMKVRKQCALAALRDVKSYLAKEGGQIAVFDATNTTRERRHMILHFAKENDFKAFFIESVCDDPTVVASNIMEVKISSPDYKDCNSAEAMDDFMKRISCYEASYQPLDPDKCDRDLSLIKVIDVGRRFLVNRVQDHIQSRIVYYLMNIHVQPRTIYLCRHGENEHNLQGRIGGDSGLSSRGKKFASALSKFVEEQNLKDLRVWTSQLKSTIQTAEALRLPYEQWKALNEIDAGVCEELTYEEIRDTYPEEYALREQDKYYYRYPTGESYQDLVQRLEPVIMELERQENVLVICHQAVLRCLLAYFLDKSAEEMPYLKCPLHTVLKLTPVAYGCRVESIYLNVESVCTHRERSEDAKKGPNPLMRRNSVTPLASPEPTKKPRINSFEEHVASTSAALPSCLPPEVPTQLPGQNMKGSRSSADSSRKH

[4] = biological target: T1, 6-phosphofructo-2-kinase/fructose-2,6-bisphosphatase 3; experiment: Inhibition of PFKFB3 in human A549 cells assessed as reduction of fructose-1,6-bisphosphate formation after 4 hrs by MS/MS analysis; type: cell-based
How it was run: (§1)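 A549 cells; fructose-1,6-bisphosphate or lactate production measured.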

[5] = Lipophilicity, log D of the compound at pH 7.4; conditions: buffer
[6] = biological target: T1, 6-phosphofructo-2-kinase/fructose-2,6-bisphosphatase 3; experiment: Inhibition of PFKFB3 in human A549 cells assessed as decrease in lactate secretion after 4 hrs; type: cell-based; how it was run: as §1
A549 = experiment: Cytotoxicity against human A549 cells assessed as cell viability after 4 hrs; type: cell-based; conditions: a549, 4 h
[7] = Aqueous solubility of the compound at pH 7.4; type: physicochemical; conditions: buffer
[8] = Fraction unbound in mouse plasma; type: ADME, cell-free
[9] = Fraction unbound in rat plasma; type: ADME, cell-free
[10] = Fraction unbound in human plasma; type: ADME, cell-free
[11] = Half life in mouse hepatocytes; type: ADME, cell-based, Hepatocyte
[12] = Half life in rat hepatocytes; type: ADME, cell-based, Hepatocyte
[13] = Half life in human hepatocytes; type: ADME, cell-based, Hepatocyte
[14] = Apparent intrinsic permeability in human Caco2 cells at pH 6.5; type: ADME, cell-based; conditions: Caco-2, pH 6.5
[15] = Efflux ratio of apparent intrinsic permeability in human Caco2 cells; type: ADME, cell-based; conditions: Caco-2
[16] = Oral bioavailability in CD1 mouse at 2.5 uM/kg; type: ADME, organism-based; conditions: in vivo
How it was run: (§2)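 CD1 mice dosed po and iv at 2.5 µMol/kg.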

[17] = Volume of distribution at steady state in CD1 mouse at 2.5 uM/kg, po and iv; type: ADME, organism-based; conditions: in vivo, read-out: Vdss; how it was run: as §2
[18] = Volume of distribution at steady state in Wistar rat at 3.1 uM/kg, po and 2.5 uM/kg, iv; type: ADME, organism-based; conditions: in vivo, read-out: Vdss
How it was run: (§3)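 Male Wistar Han rats, 10-12 weeks old (n=2), given 3.1 µMol/kg po and 2.5 µMol/kg iv in 5% DMSO / 95% Captisol (30% in water).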

[19] = Clearance in CD1 mouse at 2.5 uM/kg, po and iv; type: ADME, organism-based; conditions: in vivo; how it was run: as §2
[20] = Clearance in Wistar rat at 3.1 uM/kg, po and […] uM/kg, iv; type: ADME, organism-based; conditions: in vivo
[21] = Half life in CD1 mouse at 2.5 uM/kg, iv; type: ADME, organism-based; conditions: in vivo; how it was run: as §2
[22] = Half life in Wistar rat at 2.5 uM/kg, iv; type: ADME, organism-based; conditions: in vivo; how it was run: as §3
[23] = AUC in nude mouse at 124 umol/kg; type: ADME, organism-based; conditions: plasma
[24] = Cmax in nude mouse at 124 umol/kg; type: ADME, organism-based; set-up: dose 124 umol/kg; conditions: in vivo
Homo sapiens = species on record: Homo sapiens; experiment: Selectivity ratio of IC50 for recombinant human PFKFB2 to IC50 for recombinant human PFKFB3
How it was run: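 Ratio of the PFKFB2 enzyme IC50 to the PFKFB3 enzyme IC50. Each IC50 is the mean of at least two independent measurements, reported in micromolar, with SEM ±0.2 log units.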

6-phosphofructo-2-kinase/fructose-2,6-bisphosphatase 1, sequence (P16118 whole entry): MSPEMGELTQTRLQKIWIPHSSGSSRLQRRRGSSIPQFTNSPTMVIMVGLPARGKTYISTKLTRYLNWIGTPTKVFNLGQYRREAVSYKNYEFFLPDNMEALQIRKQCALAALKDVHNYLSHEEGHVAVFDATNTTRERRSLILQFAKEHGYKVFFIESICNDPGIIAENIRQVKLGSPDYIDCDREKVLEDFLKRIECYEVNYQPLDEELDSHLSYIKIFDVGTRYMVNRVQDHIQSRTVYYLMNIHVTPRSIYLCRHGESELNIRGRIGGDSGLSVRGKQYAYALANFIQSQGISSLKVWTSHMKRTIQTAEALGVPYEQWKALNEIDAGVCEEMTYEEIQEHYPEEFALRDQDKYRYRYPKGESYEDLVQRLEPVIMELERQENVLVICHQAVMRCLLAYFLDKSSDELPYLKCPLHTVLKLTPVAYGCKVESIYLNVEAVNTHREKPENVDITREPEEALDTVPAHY

SMILES | IC50 [1] | IC50 [2] | IC50 [3] | IC50 [4] | logD [5] | IC50 [6] | further results
Cc1noc(C)c1Cn1nc(C#N)c2cc(Oc3ccc(NC(=O)[C@@H]4CCCN4)cc3)ccc21 | 0.191 µM | 0.025 µM | 0.003 µM | 0.067 µM |  |  | 
CCn1cc(C#N)c2cc(Oc3ccc(NC(=O)CNC)cc3)ccc21 | 20.4 µM | 24.9 µM | 0.83 µM |  | 2.7 | > 30 µM | 
Cc1noc(C)c1Cn1cc(C#N)c2cc(Oc3ccc(NC(=O)[C@@H]4CCCN4)cc3)ccc21 | 1.13 µM | 0.159 µM | 0.011 µM | 0.281 µM | 2.8 | > 30 µM | 
N#Cc1c(N)[nH]c2ccc(Oc3ccc(NC(=O)[C@H](N)CO)cc3)cc12 | 61.5 µM | > 100 µM | > 100 µM |  | 1.6 |  | 
CCn1c(N)c(C#N)c2cc(Oc3ccc(NC(=O)CN)cc3)ccc21 | 25 µM | 9.18 µM | 0.514 µM | > 30 µM | 2 | > 30 µM | 
CC(C)Cn1cc(C#N)c2cc(Sc3ccc(NC(=O)[C@@H]4CCCN4)cc3)ccc21 | 1.66 µM | 0.19 µM | 0.111 µM |  | > 4.3 | 14 µM | Activity (A549): Toxic
Cn1cc(-c2cn(C)c3ccc(Oc4ccc(NC(=O)[C@@H]5CCCN5)cc4)cc23)cn1 | 2.35 µM | 0.818 µM | 0.021 µM | 0.979 µM | 1.9 | 9.71 µM | Activity (A549): Non-toxic
Cn1c(N)c(C#N)c2cc(Oc3ccc(NC(=O)CN)cc3)ccc21 | 38.2 µM | 21.1 µM | 0.815 µM |  | 1.9 | > 30 µM | 
CC(C)Cn1cc(C#N)c2cc(Oc3ccc(NC(=O)[C@@H]4CCCN4)cc3)ccc21 | 2.06 µM | 0.384 µM | 0.023 µM | 0.343 µM | 3.5 | 5.77 µM | solubility [7]: 48 µM (≈ 19.3 µg/mL); fraction unbound [8]: 0.0164; fraction unbound [9]: < 0.0003; fraction unbound [10]: 0.0033; half-life [11]: 21 min; half-life [12]: 21 min; half-life [13]: 28 min; Papp [14]: 134 nm/s; efflux ratio [15]: 4.6; bioavailability at […] [16]: 42%; Vd at […] [17]: 3.3 L/kg; Vd [18]: 0.4 L/kg; clearance at […] [19]: 2.28 L/h/kg; clearance [20]: 0.12 L/h/kg; half-life at […] [21]: 84 min; half-life at […] [22]: 204 min; Activity (A549): Toxic; AUC [23]: 259 µM·h; Cmax [24]: 35 µM; Ratio IC50 (Homo sapiens): 17
CC(C)Cn1cc(C#N)c2cc(Nc3ccc(NC(=O)[C@@H]4CCCN4)cc3)ccc21 | 36.6 µM | 6.15 µM | 1.57 µM |  | 2.7 | > 30 µM | 
N#Cc1cn(Cc2ccccc2)c2ccc(Oc3ccc(NC(=O)[C@@H]4CCCN4)cc3)cc12 | 1.83 µM | 0.188 µM | 0.02 µM |  | 3.9 | 6.95 µM | Activity (A549): Toxic
CCn1cc(C#N)c2cc(Oc3ccc(NC(=O)[C@@H]4CCCN4)cc3)ccc21 | 22.1 µM | 1.82 µM | 0.112 µM | 3.05 µM | 2.9 | 12 µM | Activity (A549): Non-toxic
CCn1cc(C#N)c2cc(Oc3ccc(NC(=O)[C@@H]4CCC(=O)N4)cc3)ccc21 | > 100 µM | 23.7 µM | 0.531 µM |  |  | > 30 µM | 
CCn1cc(C#N)c2cc(Oc3ccc(NC(=O)[C@@H]4CCN4)cc3)ccc21 | 3.74 µM |  | 0.086 µM |  |  | 19.6 µM | 
CCn1cc(C#N)c2cc(Oc3ccc(NC(=O)[C@@H]4CCCCN4)cc3)ccc21 | 86.3 µM | 22 µM | 2.2 µM |  | 2.7 | > 30 µM | 
CN(C)CCn1cc(C#N)c2cc(Oc3ccc(NC(=O)[C@@H]4CCCN4)cc3)ccc21 | 53.8 µM | > 100 µM | 0.256 µM | 7.48 µM | 2.1 | > 30 µM | 
Cn1cc(-c2c[nH]c3ccc(Oc4ccc(NC(=O)[C@@H]5CCCN5)cc4)cc23)cn1 | 27.4 µM | 3.57 µM | 0.114 µM | > 30 µM | 2.3 | > 30 µM | 
N#Cc1c(N)[nH]c2ccc(Oc3ccc(NC(=O)[C@@H](N)CO)cc3)cc12 | 51.1 µM | 26.9 µM | 0.575 µM | > 30 µM | 1.9 | > 30 µM | 
CC(C)Cn1cc(C#N)c2cc(N(C)c3ccc(NC(=O)[C@@H]4CCCN4)cc3)ccc21 | 5 µM | 0.141 µM | 0.075 µM | > 30 µM | 3.8 | 13.7 µM | Activity (A549): Toxic

SMILES | IC50 [1] | IC50 [2] | IC50 [3] | IC50 [4] | logD [5] | IC50 [6] | further results
N#Cc1c[nH]c2ccc(Oc3ccc(NC(=O)CN)cc3)cc12 | 37.6 µM | 63.2 µM | 2.01 µM |  | 2.1 |  | 
N#Cc1c(N)[nH]c2ccc(Oc3ccc(NC(=O)CN)cc3)cc12 | > 100 µM | 53.8 µM | 2.32 µM |  | 1.6 |  | 
CC(C)Cn1cc(C#N)c2cc(S(=O)(=O)c3ccc(NC(=O)[C@@H]4CCCN4)cc3)ccc21 | 0.321 µM | > 100 µM | 37.7 µM | > 30 µM | 2.9 | 24.7 µM | 
CNC(=O)Cn1cc(C#N)c2cc(Oc3ccc(NC(=O)[C@@H]4CCCN4)cc3)ccc21 | 16.9 µM | 2.35 µM | 0.111 µM | 14 µM | 1.4 | > 30 µM | 
N#Cc1c(N)n(Cc2ccccc2)c2ccc(Oc3ccc(NC(=O)CN)cc3)cc12 | 2.66 µM | 1.48 µM | 0.104 µM | > 30 µM | 2.9 | 12.6 µM | Activity (A549): Toxic
CCn1cc(C#N)c2cc(Oc3ccc(NC(=O)CN)cc3)ccc21 | 18.4 µM | 22.8 µM | 0.562 µM |  | 2.5 | > 30 µM | 
CN(C)C(=O)Cn1c(N)c(C#N)c2cc(Oc3ccc(NC(=O)CN)cc3)ccc21 | 2.53 µM | 6.84 µM | 0.343 µM | > 30 µM | 0.5 | > 30 µM | 
CCn1cc(C#N)c2cc(Oc3ccc(NC(=O)CN(C)C)cc3)ccc21 | 62.9 µM | 76.1 µM | 9.83 µM |  |  | > 30 µM | 
CCn1cc(C#N)c2cc(Oc3ccc(NC(=O)[C@H]4CCCN4)cc3)ccc21 | > 100 µM | > 100 µM | 70.9 µM |  | 2.8 | > 30 µM | 
CC(C)Cn1nc(C#N)c2cc(Oc3ccc(NC(=O)[C@@H]4CCCN4)cc3)ccc21 | 0.294 µM | 0.015 µM | 0.004 µM | 0.297 µM | 3.6 | 15.4 µM | Activity (A549): Toxic; Ratio IC50 (Homo sapiens): 4
O=C(/C=C/c1cccnc1)c1ccncc1 |  |  | > 100 µM |  |  |  | 
N#Cc1cn(CC2CCOCC2)c2ccc(Oc3ccc(NC(=O)[C@@H]4CCCN4)cc3)cc12 | 3.47 µM | 0.429 µM | 0.048 µM | 0.633 µM | 2.8 | > 30 µM | 
CC(C)Cn1cc(C#N)c2cc(Cc3ccc(NC(=O)[C@@H]4CCCN4)cc3)ccc21 | 5.92 µM | 1.45 µM | 0.199 µM | > 30 µM | 3.9 | > 30 µM | 
CC(=O)Nc1ccc(Oc2ccc3[nH]c(N)c(C#N)c3c2)cc1 | 24 µM | > 100 µM | > 100 µM |  | 2.8 |  | 
CCn1cc(C#N)c2cc(Oc3ccc(N(C)C(=O)[C@@H]4CCCN4)cc3)ccc21 | 72.3 µM | 76.5 µM | 23.1 µM |  | 1.9 | > 30 µM | 
CC(C)Cn1c(N)c(C#N)c2cc(Oc3ccc(NC(=O)CN)cc3)ccc21 | 3.18 µM | 2.52 µM | 0.177 µM | > 30 µM | 3.2 | 16.4 µM | Activity (A549): Toxic
N#Cc1cn(-c2ccccc2)c2ccc(Oc3ccc(NC(=O)[C@@H]4CCCN4)cc3)cc12 | 1.93 µM | 0.374 µM | 0.027 µM |  | > 4.3 | 8.71 µM | Activity (A549): Toxic
CN1Cc2cc(-n3cc(C#N)c4cc(Oc5ccc(NC(=O)[C@@H]6CCCN6)cc5)ccc43)ccc2C1=O | 0.701 µM | 0.108 µM | 0.008 µM | 0.14 µM | 3 | 2.18 µM | Activity (A549): Non-toxic
